Data as given in BindingDB's records for doi:10.1016/j.bmcl.2015.12.102 (Reset Therapeutics, 2016).

Target: T1, Period circadian protein homolog 2 (Homo sapiens, UniProt O15055)
T1 sequence (O15055 whole entry): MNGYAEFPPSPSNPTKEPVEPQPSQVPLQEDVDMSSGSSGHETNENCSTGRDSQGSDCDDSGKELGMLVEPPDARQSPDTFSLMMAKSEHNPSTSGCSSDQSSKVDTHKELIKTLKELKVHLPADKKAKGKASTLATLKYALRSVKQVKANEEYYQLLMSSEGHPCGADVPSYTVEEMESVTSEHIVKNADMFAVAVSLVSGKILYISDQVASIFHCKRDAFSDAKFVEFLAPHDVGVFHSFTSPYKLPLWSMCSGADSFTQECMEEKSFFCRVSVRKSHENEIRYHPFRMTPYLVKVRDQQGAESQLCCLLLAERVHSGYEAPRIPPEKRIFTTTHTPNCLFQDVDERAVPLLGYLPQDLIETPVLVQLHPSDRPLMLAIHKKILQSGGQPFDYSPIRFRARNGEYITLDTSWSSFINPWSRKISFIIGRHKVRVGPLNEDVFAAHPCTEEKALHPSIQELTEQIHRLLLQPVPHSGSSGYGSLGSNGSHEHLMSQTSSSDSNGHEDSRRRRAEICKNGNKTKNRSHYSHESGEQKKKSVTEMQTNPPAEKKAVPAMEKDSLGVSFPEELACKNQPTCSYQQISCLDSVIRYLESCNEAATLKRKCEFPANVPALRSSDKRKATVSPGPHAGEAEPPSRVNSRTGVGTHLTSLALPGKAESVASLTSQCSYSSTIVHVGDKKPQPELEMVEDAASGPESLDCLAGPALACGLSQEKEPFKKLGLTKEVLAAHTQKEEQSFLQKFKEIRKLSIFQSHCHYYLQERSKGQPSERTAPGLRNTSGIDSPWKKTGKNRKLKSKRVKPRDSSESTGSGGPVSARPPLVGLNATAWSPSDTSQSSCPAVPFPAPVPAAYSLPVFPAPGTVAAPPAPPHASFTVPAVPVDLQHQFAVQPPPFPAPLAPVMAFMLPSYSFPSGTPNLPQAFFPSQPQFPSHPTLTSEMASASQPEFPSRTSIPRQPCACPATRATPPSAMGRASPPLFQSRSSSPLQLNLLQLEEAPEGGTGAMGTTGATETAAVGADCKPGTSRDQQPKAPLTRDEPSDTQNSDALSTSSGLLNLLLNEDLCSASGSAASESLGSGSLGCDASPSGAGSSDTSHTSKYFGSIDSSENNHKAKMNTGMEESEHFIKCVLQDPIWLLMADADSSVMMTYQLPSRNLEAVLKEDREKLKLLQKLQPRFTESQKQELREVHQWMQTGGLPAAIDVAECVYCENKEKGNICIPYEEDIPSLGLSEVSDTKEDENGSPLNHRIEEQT
Assay: Reduction of amplitude effect of PER2 in human U2OS cells harboring Per2-dLuc luciferase reporter gene assessed as effects on circadian rhythms
Method in brief: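 Human osteosarcoma U2OS cells carrying a Per2-dLuc luciferase reporter, treated continuously; circadian luminescence rhythm amplitude followed. 8-point threefold dilution series; EC50 taken as concentration giving 50% of the compound's own maximal response (titrations without plateau give no EC50).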

Row | SMILES | EC50
1 | O=S(=O)(C1CCCCC1)N(Cc1ccco1)CC(O)Cn1c2ccccc2c2ccccc21 (stereo unspecified) | 1 µM
2 | COCCS(=O)(=O)N(Cc1ccco1)CC(O)Cn1c2ccccc2c2ccccc21 (stereo unspecified) | 0.288 µM
3 | O=S(=O)(C1CC1)N(Cc1ccco1)CC(O)Cn1c2ccccc2c2ccccc21 (stereo unspecified) | 0.557 µM
4 | CCCCS(=O)(=O)N(Cc1ccco1)CC(O)Cn1c2ccccc2c2ccccc21 (stereo unspecified) | 0.374 µM
5 | CC(C)CS(=O)(=O)N(Cc1ccco1)CC(O)Cn1c2ccccc2c2ccccc21 (stereo unspecified) | 0.361 µM
6 | O=S(=O)(C1CCOC1)N(Cc1ccco1)CC(O)Cn1c2ccccc2c2ccccc21 (stereo unspecified) | 1.18 µM
7 | CC(C)S(=O)(=O)N(Cc1ccco1)CC(O)Cn1c2ccccc2c2ccccc21 (stereo unspecified) | 0.438 µM
8 | CCCS(=O)(=O)N(Cc1ccco1)CC(O)Cn1c2ccccc2c2ccccc21 (stereo unspecified) | 0.516 µM
9 | CCS(=O)(=O)N(Cc1ccco1)CC(O)Cn1c2ccccc2c2ccccc21 (stereo unspecified) | 0.197 µM
10 | CS(=O)(=O)N(CC(O)Cn1c2ccccc2c2ccccc21)c1ccccn1 (stereo unspecified) | > 10 µM
11 | CS(=O)(=O)N(CC(O)Cn1c2ccccc2c2ccccc21)C1CCCC1 (stereo unspecified) | 0.308 µM
12 | CS(=O)(=O)N(CC(O)Cn1c2ccccc2c2ccccc21)C1CCCCC1 (stereo unspecified) | 0.532 µM
13 | CS(=O)(=O)N(CC(O)Cn1c2ccccc2c2ccccc21)C1COC1 (stereo unspecified) | 3.53 µM
14 | CS(=O)(=O)N(CC(O)Cn1c2ccccc2c2ccccc21)C1CCOCC1 (stereo unspecified) | 0.819 µM
15 | CS(=O)(=O)N(CC(O)Cn1c2ccccc2c2ccccc21)C1CC(F)(F)C1 (stereo unspecified) | 1.27 µM
16 | CS(=O)(=O)N(CC(O)Cn1c2ccccc2c2ccccc21)C1CCC(F)(F)CC1 (stereo unspecified) | 0.69 µM
17 | COCCN(CC(O)Cn1c2ccccc2c2ccccc21)S(C)(=O)=O (stereo unspecified) | 1.02 µM
18 | CS(=O)(=O)N(CC(O)Cn1c2ccccc2c2ccccc21)c1ccccc1 (stereo unspecified) | 0.272 µM
19 | CS(=O)(=O)N(CC(O)Cn1c2ccccc2c2ccccc21)c1ccccc1F (stereo unspecified) | 2.55 µM
20 | CS(=O)(=O)N(CC(O)Cn1c2ccccc2c2ccccc21)c1cccc(F)c1 (stereo unspecified) | 0.4 µM
21 | CS(=O)(=O)N(CC(O)Cn1c2ccccc2c2ccccc21)c1ccc(F)cc1 (stereo unspecified) | 0.939 µM

Row | SMILES | EC50
22 | CS(=O)(=O)N(Cc1ccccc1)CC(O)Cn1c2ccccc2c2ccccc21 (stereo unspecified) | 0.818 µM
23 | O=S1(=O)CCN1CC(O)Cn1c2ccccc2c2ccccc21 (stereo unspecified) | 0.19 µM
24 | O=S1(=O)CCCN1CC(O)Cn1c2ccccc2c2ccccc21 (stereo unspecified) | 0.144 µM
25 | O=S1(=O)CCCCN1CC(O)Cn1c2ccccc2c2ccccc21 (stereo unspecified) | 0.173 µM
26 | O=S1(=O)COCCN1CC(O)Cn1c2ccccc2c2ccccc21 (stereo unspecified) | 0.073 µM
27 | O=S1(=O)NCCN1CC(O)Cn1c2ccccc2c2ccccc21 (stereo unspecified) | 0.042 µM
28 | CN1CCN(CC(O)Cn2c3ccccc3c3ccccc32)S1(=O)=O (stereo unspecified) | 0.132 µM
29 | O=S1(=O)NCCCN1CC(O)Cn1c2ccccc2c2ccccc21 (stereo unspecified) | 0.384 µM
30 | CN1CCCN(CC(O)Cn2c3ccccc3c3ccccc32)S1(=O)=O (stereo unspecified) | 0.726 µM
31 | O=S(=O)(c1ccccc1)N(Cc1ccco1)CC(O)Cn1c2ccccc2c2ccccc21 (stereo unspecified) | 1.09 µM
32 | O=S(=O)(Cc1ccccc1)N(Cc1ccco1)CC(O)Cn1c2ccccc2c2ccccc21 (stereo unspecified) | 0.415 µM
33 | CS(=O)(=O)NCC(O)Cn1c2ccccc2c2ccccc21 (stereo unspecified) | 0.479 µM
34 | CN(CC(O)Cn1c2ccccc2c2ccccc21)S(C)(=O)=O (stereo unspecified) | 0.781 µM
35 | CCN(CC(O)Cn1c2ccccc2c2ccccc21)S(C)(=O)=O (stereo unspecified) | 0.505 µM
36 | CCCN(CC(O)Cn1c2ccccc2c2ccccc21)S(C)(=O)=O (stereo unspecified) | 0.408 µM
37 | CC(C)N(CC(O)Cn1c2ccccc2c2ccccc21)S(C)(=O)=O (stereo unspecified) | 0.511 µM
38 | CC(C)CN(CC(O)Cn1c2ccccc2c2ccccc21)S(C)(=O)=O (stereo unspecified) | 0.178 µM
39 | CS(=O)(=O)N(CC(O)Cn1c2ccccc2c2ccccc21)C1CC1 (stereo unspecified) | 0.446 µM
40 | CS(=O)(=O)N(CC(O)Cn1c2ccccc2c2ccccc21)C1CCC1 (stereo unspecified) | 0.129 µM
41 | CS(=O)(=O)N(Cc1ccco1)CC(O)Cn1c2ccccc2c2ccccc21 (stereo unspecified) [N-(3-carbazol-9-yl-2-hydroxypropyl)-N-(furan-2-ylmethyl)methanesulfonamide] | 0.87 µM
